{"data": "Measurements pooled from the literature", "target": "Mitogen-activated protein kinase kinase kinase kinase 1 (MAP4K1, Homo sapiens, UniProt Q92918)"}
{"Structure (SMILES)": "F[C@@H]1CCN(c2nccc(-c3cnn4ncccc34)n2)C1", "test": "binding", "setting": "1 µM", "remaining binding [%]": 100}
{"Structure (SMILES)": "COc1cnc(Nc2cccc(S(N)(=O)=O)c2)nc1N1CCN(c2ccccc2)CC1", "test": "binding, competition with immobilised ligand", "setting": "1 µM", "remaining binding [%]": 88}
{"Structure (SMILES)": "CN(C)C(=O)Cn1cc(-c2nc([C@@](C)(c3ccc(-c4cnc(N)nc4)cc3)C3CC3)no2)cn1", "test": "cell-free assay, competition with immobilised ligand", "setting": "1 µM", "remaining binding [%]": 100}
{"Structure (SMILES)": "Cc1cnc(Nc2ccc(C(=O)N3CCC(N4CCCC4)CC3)cc2)nc1-c1cc2ccccc2s1", "test": "binding, competition with immobilised ligand", "setting": "1 µM", "remaining binding [%]": 22}
{"Structure (SMILES)": "C[C@H]1CCN(c2nccc(-c3cnn4ncccc34)n2)C1", "test": "binding", "setting": "1 µM", "remaining binding [%]": 99}
{"Structure (SMILES)": "O=C(NCCCN1CCOCC1)c1ccc(Nc2ncc(Cl)c(-c3ccc(Cl)s3)n2)cc1", "test": "binding, competition with immobilised ligand", "setting": "1 µM", "remaining binding [%]": 17}
{"Structure (SMILES)": "O=C(NCC1CCOCC1)c1n[nH]cc1NC(=O)c1c(F)cccc1F", "test": "binding, competition with immobilised ligand", "setting": "1 µM", "remaining binding [%]": 71}
{"Structure (SMILES)": "c1cnn2ncc(-c3ccnc(N4CCC45COC5)n3)c2c1", "test": "binding", "setting": "1 µM", "remaining binding [%]": 100}
{"Structure (SMILES)": "CN(C(=O)c1ccccc1)c1cc(N(C)c2ccc3c(c2)CCc2ccc(C(=O)NCCN4CCOCC4)cc2C3=O)ccc1F", "test": "cell-free assay, competition with immobilised ligand", "setting": "1 µM", "remaining binding [%]": 99}
{"Structure (SMILES)": "C[C@@H](c1ccc(-n2cnc3c(N)ncnc32)cc1)N1CCc2nn(C)c(Cc3ccccc3)c2C1=O", "test": "binding, competition with immobilised ligand", "setting": "0.1 µM", "remaining binding [%]": 100}
{"Structure (SMILES)": "c1cncc(-c2cccc(Nc3nccc(NC4CCCCC4)n3)c2)c1", "test": "binding, competition with immobilised ligand", "setting": "10 µM", "remaining binding [%]": 39}
{"Structure (SMILES)": "Cc1cc(-n2nc(Cc3cc(F)cc(C(F)(F)F)c3)nc2C)ccc1C(N)=O", "test": "cell-free assay, competition with immobilised ligand", "setting": "1 µM", "remaining binding [%]": 100}
{"Structure (SMILES)": "N[C@@H]1CCN(c2nccc(-c3cnn4ncccc34)n2)C1", "test": "binding", "setting": "1 µM", "remaining binding [%]": 100}
{"Structure (SMILES)": "O=C(NCCCN1CCOCC1)c1ccc(Nc2nccc(-c3cc4ccccc4s3)n2)cc1", "test": "binding, competition with immobilised ligand", "setting": "1 µM", "remaining binding [%]": 85}
{"Structure (SMILES)": "CS(=O)(=O)c1cc(C2(NC(=O)c3cncc4c3cnn4-c3ccc(F)cc3)CC2)ccn1", "test": "cell-free assay, competition with immobilised ligand", "setting": "1 µM", "remaining binding [%]": 89}
{"Structure (SMILES)": "CN(C)c1nccc(-c2cnc3ncccn23)n1", "test": "binding", "setting": "1 µM", "remaining binding [%]": 100}
{"Structure (SMILES)": "FC(F)(F)c1ccc2c(c1)nc(-c1cccnc1)n2C1CC1", "test": "cell-free assay, competition with immobilised ligand", "setting": "1 µM", "remaining binding [%]": 93}
{"Structure (SMILES)": "FC(F)(F)Oc1cccc(-c2cnc3ccc(-c4ccncc4)nn23)c1", "test": "cell-free assay, competition with immobilised ligand", "setting": "5 µM", "remaining binding [%]": 68}
{"Structure (SMILES)": "CNC(=O)Nc1ccc2c(c1)[C@@]1(CC2)OC(=O)N(CC(=O)N(Cc2ccc(F)cc2)[C@@H](C)C(F)(F)F)C1=O", "test": "cell-free assay, competition with immobilised ligand", "setting": "1 µM", "remaining binding [%]": 90}
{"Structure (SMILES)": "C=CC(=O)N1CCC(C(=O)NCC(=O)N2CCN(c3nc(-c4cnc(N)nc4C(F)F)nc(N4CCOCC4)n3)CC2)CC1", "test": "binding, competition with immobilised ligand", "setting": "1 µM", "remaining binding [%]": 100}
{"Structure (SMILES)": "CN(C)c1nccc(-c2cnn3ncccc23)n1", "test": "binding", "setting": "1 µM", "remaining binding [%]": 100}
{"Structure (SMILES)": "CO[C@H]1CC[C@H](CNc2ccc(S(=O)(=O)NC(=O)c3ccc(N4CCN(CC5=C(c6ccc(Cl)cc6)CC(C)(C)CC5)CC4)cc3Oc3cnc4[nH]ccc4c3)cc2[N+](=O)[O-])CC1", "test": "cell-free assay, competition with immobilised ligand", "setting": "1 µM", "remaining binding [%]": 69}
